This is an account of results in ChEMBL document CHEMBL1125290, “Bis basic substituted diaminobenzobisthiazoles as potential antiarthritic agents” (1992).

Holding throughout (type): functional
Assay [1] deals with Rattus norvegicus. Put plainly: Antiinflammatory activity against D-adjuvant arthritis in injected rat paw at the dose of 50 mg/kg by oral administration.
Assay [2] deals with Rattus norvegicus. The assay can be described thus: Antiinflammatory activity against D-adjuvant arthritis in uninjected rat paw at the dose of 50 mg/kg by oral administration. Summed up: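 Rat developing adjuvant arthritis screen with oral dosing on a prophylactic protocol. Percent change in body weight versus untreated animals was recorded as a preliminary toxicity sign. Significance was assessed against controls by two-tailed Student's t test, p < 0.05.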

The species named for assay [3] is Rattus norvegicus. The assay can be described thus: Antiinflammatory activity in D-adjuvant induced arthritis in rat measured by the change in body weight. Further details: concentration or dose not given beside the values.
In assay [4] the test system is Rattus norvegicus. The assay can be described thus: Antiinflammatory activity against carrageenan induced rat paw edema (CPE), dosed orally. Summed up: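 Male Sprague–Dawley rats (150 ± 10 g), five per group. Compound or vehicle given orally in 0.5% methylcellulose 1 h before subplantar injection of 0.1 mL 1% carrageenan in saline into the right hind paw. Paw volume measured by mercury displacement before dosing and 3 h after carrageenan; the difference is the edema volume. ANOVA with Dunnett's t test.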

For orientation: inhibition in vivo means the percentage by which the read-out fell short of the control. The term Inhibition denotes the share of the control response that was lost under treatment. For `CC1CCCCN1CC(=O)Nc1nc2cc3nc(NC(=O)CN4CCCCC4C)sc3cc2s1` (stereo unspecified), the results for the inhibition in vivo at 50 mg/kg in assay [1] and in assay [2] were 41% and 82%, respectively. For the same molecule, the Activity in assay [3] stood at 6%. Also, the Inhibition in assay [4] was determined as 0%.
For `CCN(CC)CC(=O)Nc1nc2cc3nc(NC(=O)CN(CC)CC)sc3c([N+](=O)[O-])c2s1`, in that order: 11%, 12%, -16% and 23%.
As to `CCN(CC)CC(=O)Nc1nc2cc3nc(N)sc3cc2s1`, the values for the inhibition in vivo at 50 mg/kg in assay [1] and in assay [2] were 34% and 61%, respectively. The Activity in assay [3] was -20%. The Inhibition in assay [4] was determined as 13%.
The like results for `CC(=O)c1ccc(N2CCN(CC(=O)Nc3nc4cc5nc(NC(=O)CN6CCN(c7ccc(C(C)=O)cc7)CC6)sc5cc4s3)CC2)cc1` were, in that order, 0%, 0%, -7% and 40%.
Turning to `CCOCCN(CCOCC)CC(=O)Nc1nc2cc3nc(NC(=O)CN(CCOCC)CCOCC)sc3cc2s1`, the results for the inhibition in vivo at 50 mg/kg in assay [1] and in assay [2] were 16% and 21%, respectively. The Activity in assay [3] was found to be 0%. In addition, the Inhibition in assay [4] was determined as 0%.
`O=C(CN1CCCCC1CC1CCCCC1)Nc1nc2cc3nc(NC(=O)CN4CCCCC4CC4CCCCC4)sc3cc2s1` (stereo unspecified): the inhibition in vivo at 50 mg/kg in assay [1] and in assay [2] was 0% in each case. The Activity in assay [3] worked out at 1%. The molecule also gave an Inhibition in assay [4] of 0%.
Turning to `CCN(CC)CC(=O)Nc1nc2c(Cl)c3nc(NC(=O)CN(CC)CC)sc3c(C#N)c2s1.Cl.Cl`, the inhibition in vivo at 50 mg/kg in assay [1] is 80%; in assay [2], 100%. The Activity in assay [3] is on record as -35%. The same molecule gave an Inhibition in assay [4] of 19%.
The like results for `O=C(CN1CCN(c2cccc(C(F)(F)F)c2)CC1)Nc1nc2cc3nc(NC(=O)CN4CCN(c5cccc(C(F)(F)F)c5)CC4)sc3cc2s1` were, in that order, 39%, 73%, 4% and 0%.
The like results for `CC(C)N(CC(=O)Nc1nc2cc3nc(NC(=O)CN(C(C)C)C(C)C)sc3cc2s1)C(C)C` were, in that order, 0%, 0%, -5% and 0%.
The like results for `O=C(CN1CCSC1)Nc1nc2cc3nc(NC(=O)CN4CCSC4)sc3cc2s1` were, in that order, 26%, 27%, 11% and 11%.
On to `CC1CCN(CC(=O)Nc2nc3cc4nc(NC(=O)CN5CCC(C)CC5)sc4cc3s2)CC1`, for which the inhibition in vivo at 50 mg/kg amounted to 70% in assay [1] and 100% in assay [2]. Besides, the Activity in assay [3] is listed as -26%. In assay [4], this molecule had an Inhibition of 20%.
For `COc1cc2nc(N)sc2c2nc(N)sc12`, in that order: 34%, 35%, -29% and 43%.
The like results for `CC1CCCC1NCC(=O)Nc1nc2cc3nc(NC(=O)CNC4CCCC4C)sc3cc2s1` (stereo unspecified) were, in that order, 0%, 0%, -22% and 36%.
The like results for `CC1CC(C)CN(CC(=O)Nc2nc3cc4nc(NC(=O)CN5CC(C)CC(C)C5)sc4cc3s2)C1` (stereo unspecified) were, in that order, 29%, 11%, -3% and 15%.
In the case of `CC(C)NCC(=O)Nc1nc2cc3nc(NC(=O)CNC(C)C)sc3cc2s1`, the results for the inhibition in vivo at 50 mg/kg in assay [1] and in assay [2] were 9% and 11%, respectively. In addition, in assay [3], the Activity stood at 7%. In addition, the Inhibition in assay [4] is listed as 28%.
As for `CN(CC(=O)Nc1nc2cc3nc(NC(=O)CN(C)C4CCCC4)sc3cc2s1)C1CCCC1`, the inhibition in vivo at 50 mg/kg was 21% in assay [1] and 3% in assay [2]. Moreover, the Activity in assay [3] is -18%. This molecule also registered an Inhibition in assay [4] of 6%.
For `CCN(CC)CC(=O)N(CC)c1nc2cc3nc(N(CC)C(=O)CN(CC)CC)sc3c(Br)c2s1`, in that order: 0%, 0%, -16% and 16%.
For `CCOC(=O)c1c2nc(NC(=O)CN(CC)CC)sc2cc2sc(NC(=O)CN(CC)CC)nc12`, in that order: 7%, 0%, -9% and 32%.
The like results for `O=C(CN1CCN(CCO)CC1)Nc1nc2cc3nc(NC(=O)CN4CCN(CCO)CC4)sc3cc2s1` were, in that order, 16%, 72%, 0% and 24%.
Consider `CCN(CC)CC(=O)Nc1nc2c(s1)c(OC)cc1nc(NC(=O)CN(CC)CC)sc12`, for which the inhibition in vivo at 50 mg/kg amounted to 47% in assay [1] and 51% in assay [2]. For the same molecule, the Activity in assay [3] came to 7%. This molecule also had an Inhibition in assay [4] of 32%.
Regarding `CCOC(=O)C1CCCCN1CC(=O)Nc1nc2cc3nc(NC(=O)CN4CCCCC4C(=O)OCC)sc3cc2s1` (stereo unspecified), the inhibition in vivo at 50 mg/kg in assay [1] stood at 6%; in assay [2] it was 0%. Moreover, the Activity in assay [3] is -16%. In assay [4], this molecule had an Inhibition of 20%.
Regarding `CCN(CC)CC(=O)Nc1nc2cc3nc(NC(=O)CN(CC)CC)sc3c(Cl)c2s1`, the figures for the inhibition in vivo at 50 mg/kg in assay [1] and in assay [2] were 94% and 100%, respectively. Also, the Activity in assay [3] is -46%. In addition, the Inhibition in assay [4] came out at 8%.
Consider `O=C(CN1CCCC1)Nc1nc2cc3nc(NC(=O)CN4CCCC4)sc3cc2s1`, for which the figures for the inhibition in vivo at 50 mg/kg in assay [1] and in assay [2] were 18% and 21%, respectively. Moreover, in assay [3], the Activity is -21%. Further, the Inhibition in assay [4] amounted to 17%.
The like results for `O=C(CN1CCN(c2ccccc2)CC1)Nc1nc2cc3nc(NC(=O)CN4CCN(c5ccccc5)CC4)sc3cc2s1` were, in that order, 40%, 56%, 1% and 0%.
The like results for `CCCN(CCC)CC(=O)Nc1nc2cc3nc(NC(=O)CN(CCC)CCC)sc3cc2s1.Cl.Cl` were, in that order, 29%, 47%, -11% and 46%.
For `O=C(CN1CCCCCC1)Nc1nc2cc3nc(NC(=O)CN4CCCCCC4)sc3cc2s1`, the inhibition in vivo at 50 mg/kg in assay [1] is 26%; in assay [2] it was 27%. Further, the Inhibition in assay [4] was found to be 0%.
In the case of `O=C(CN1CCN(c2ccc(Cl)cc2)CC1)Nc1nc2cc3nc(NC(=O)CN4CCN(c5ccc(Cl)cc5)CC4)sc3cc2s1`, the inhibition in vivo at 50 mg/kg in assay [1] turned out to be 21%; in assay [2], 41%. In assay [4], this molecule showed an Inhibition of 12%.
